Shown are actives, neighbours in structure and some others; about 2.3% of the full set was active somewhere.
Apaf1 inhib – inhibitors of human Apaf-1 apoptosome; inhibition, % at 20 µM; reconstituted apoptosome caspase-3 activity, DEVD-Rh110 fluorescence; 330,000 compounds, 0.71% hits; O14727; active = inhibition of at least 40% at 20 µM
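Medium: Hepes buffer, pH 7.5 / System: biochemical Apaf-1 apoptosome reconstitution / Measured by: Rh110 fluorescence, excitation 480 nm, emission 540 nm / Times: compound with Apaf-1, dATP, procaspase-3 30 min, then 50 min reaction, room temperature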
PAFAH1B3 FP inh – blocks human PAF acetylhydrolase 1B catalytic subunit 3 | Q15102 | recombinant PAFAH1B3, FP-rhodamine probe, fluorescence polarization | 340,000 compounds, 0.28% hits | inhibition, % at 3.39 µM;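 active = inhibition above the screen-wide average of all tested compounds plus 3 SD, cut at about 25% in these data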
TDP2 inh – TDP2 (human) inhibition, absorbance primary screen | O95551 | inhibition, % at 12.8 µM | recombinant TDP2, T5PNP hydrolysis, p-nitrophenol absorbance 415 nm | 370,000 compounds, 0.34% hits | AID 720702;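 active = inhibition above the mean of all tested compounds plus 3 SD, set per campaign, cut at about 25% in these data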
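Incubation: 2 h at 37 °C; Test system: recombinant human TDP2; Quantity: enzyme 120 nM; Read-out basis: percent inhibition; Medium: 50 mM Tris-HCl pH 7.5 with Mg2+, KCl, DTT, BSA; Repeats: single replicate; Compound: 12.8 µM single point, 1% DMSO; Signal: epi absorbance; Reagent: 5 mM T5PNP chromogenic substrate; Benchmarks: no-enzyme high, DMSO-plus-enzyme low.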
PAFAH2 inh – inhibitors of human PAFAH2 | recombinant PAFAH2, FP-rhodamine activity probe, fluorescence polarization | inhibition, % at 3.39 µM | 340,000 compounds, 0.99% hits | AID 492956;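 active = inhibition above the mean over all tested compounds plus 3 SD, cut at about 30% in these data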;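 note: inhibitors block probe labeling of enzyme so polarization drops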
PAFAH1B2 FP inh – PAFAH1B2 (human) inhibition | P68402 | recombinant PAFAH1B2, FP-rhodamine activity probe, fluorescence polarization | inhibition, % at 3.39 µM | 340,000 compounds, 1.2% hits;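 active = inhibition above the mean of all tested compounds plus 3 SD, cut at about 24% in these data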
Hits are given with their value.

CCn1c(Cc2cccs2)nnc1SCC(=O)Nc1ccccc1-c1ccccc1 was read as TDP2 inh inactive.
`CCOC(=O)c1sc(N(Cc2ccccc2)C(=O)COC(=O)c2ccccc2O)nc1C` gave Apaf1 inhib inactive, PAFAH1B3 FP inh inactive, TDP2 inh inactive, PAFAH2 inh inactive and PAFAH1B2 FP inh 42.
`C#CCOCCOCCOCCNc1nc(N2CCOCC2)nc(N2CCN(C(=O)CCCCCCCCCCNC(=O)[C@H](CO)n3cc(CCCCCN)nn3)CC2)n1` gave Apaf1 inhib 44, PAFAH1B3 FP inh inactive, TDP2 inh inactive, PAFAH2 inh inactive and PAFAH1B2 FP inh inactive.
Screening COc1ccc(NC(=O)COC(=O)C23CC4CC(CC(O)(C4)C2)C3)cc1Cl returned Apaf1 inhib inactive, PAFAH1B3 FP inh inactive, TDP2 inh inactive, PAFAH2 inh inactive and PAFAH1B2 FP inh inactive.
`O=C(N1CCC(Cc2ccccc2)CC1)n1ncc(C(O)(c2ccccc2)c2ccccc2)n1` gave TDP2 inh inactive.
For CCN(CC)c1ccc(N=Nc2nn(C)c(C)c2[N+](=O)[O-])cc1 the results were Apaf1 inhib inactive, PAFAH1B3 FP inh inactive, TDP2 inh inactive, PAFAH2 inh inactive and PAFAH1B2 FP inh inactive.
For CCOc1ccc(-c2cc(C(C)=O)c3n(c2=O)CCC3)cc1 the results were TDP2 inh inactive.
For O=C(C(c1ccccc1)c1ccccc1)N1CCN(Cc2ccc(Br)cc2)CC1 the results were Apaf1 inhib inactive, PAFAH1B3 FP inh inactive, TDP2 inh inactive, PAFAH2 inh inactive and PAFAH1B2 FP inh 24.
Screening C[C@@H]1CCN(C2CC2)S(=O)(=O)c2c(cccc2N2CC[C@H](O)C2)O1 returned TDP2 inh inactive.
For O=c1[nH]c(=S)n(C2CCCCC2)c(O)c1C=NCCN1CCOCC1 the results were Apaf1 inhib inactive, PAFAH1B3 FP inh inactive, TDP2 inh inactive, PAFAH2 inh inactive and PAFAH1B2 FP inh 29.
For CC12CC3CC(C)(C1)CC(C(=O)Nc1nncs1)(C3)C2 the results were Apaf1 inhib inactive, PAFAH1B3 FP inh inactive, TDP2 inh inactive, PAFAH2 inh inactive and PAFAH1B2 FP inh 27.7.
`COc1ccc2c(c1)C(=NNc1ccc(C(=O)O)cc1)c1cc(OC)ccc1-2` gave Apaf1 inhib inactive, PAFAH1B3 FP inh 27.0, TDP2 inh inactive, PAFAH2 inh inactive and PAFAH1B2 FP inh inactive.
Screening O=C(O/N=C(\c1ccccc1)c1ccncc1)c1ccccc1Cl returned Apaf1 inhib inactive, PAFAH1B3 FP inh inactive, TDP2 inh inactive, PAFAH2 inh inactive and PAFAH1B2 FP inh 88.0.
For COC(=O)[C@]12C[C@H](CC(=O)NCCC(C)C)C(=O)N(Cc3ccc4c(c3)OCO4)C1=C[C@H](COCc1ccccc1)O[C@@H]2C the results were TDP2 inh inactive.
CCOC(=O)c1c(C)[nH]c(C(=O)CN2CCN(CC)CC2)c1C was read as Apaf1 inhib inactive, PAFAH1B3 FP inh inactive, TDP2 inh inactive, PAFAH2 inh inactive and PAFAH1B2 FP inh inactive.
CN1CCc2nc(SCc3ccc(Cl)cc3)c(C#N)c(-c3cccs3)c2C1 was read as Apaf1 inhib 83 and TDP2 inh inactive.
Screening CC(C)(CO)NCc1cccc(OCc2ccc(Cl)cc2)c1 returned Apaf1 inhib inactive, PAFAH1B3 FP inh inactive, TDP2 inh inactive, PAFAH2 inh inactive and PAFAH1B2 FP inh inactive.
Screening Cc1cc(C(C)(C)C)cc(S(=O)(=O)Nc2cccc(C(=O)O)c2)c1C returned Apaf1 inhib inactive, PAFAH1B3 FP inh inactive, TDP2 inh inactive, PAFAH2 inh inactive and PAFAH1B2 FP inh 30.1.
Nc1c(C(=O)NCC2CCCO2)c2nc3ccccc3nc2n1/N=C/c1ccncc1 (stereo not drawn) was read as PAFAH1B3 FP inh inactive, TDP2 inh inactive, PAFAH2 inh inactive and PAFAH1B2 FP inh inactive.
For CN(/N=C/c1ccc(-c2ccc([N+](=O)[O-])cc2)o1)c1ccccc1 the results were Apaf1 inhib inactive, PAFAH1B3 FP inh inactive, TDP2 inh inactive, PAFAH2 inh inactive and PAFAH1B2 FP inh inactive.
O=C(O)CCc1ccc(-c2ccc(F)cc2)n1Cc1ccco1 was read as Apaf1 inhib inactive, PAFAH1B3 FP inh inactive, TDP2 inh inactive, PAFAH2 inh inactive and PAFAH1B2 FP inh 28.9.
`Cc1ccc(CNS(=O)(=O)c2ccc3c(c2)OCCO3)cc1` gave Apaf1 inhib inactive, PAFAH1B3 FP inh inactive, TDP2 inh inactive, PAFAH2 inh inactive and PAFAH1B2 FP inh 27.
Cc1cc(=O)oc2c3c(cc(OCC(=O)NCc4cccnc4)c12)OC(C)(C)CC3 was read as Apaf1 inhib inactive, PAFAH1B3 FP inh inactive, TDP2 inh inactive, PAFAH2 inh inactive and PAFAH1B2 FP inh inactive.
CCCC#Cc1ccc(CC[C@H]2O[C@H]3CC[C@H](CO)O[C@H]3C[C@H]2NC(=O)CN2CCOCC2)cc1 was read as TDP2 inh inactive.
O=C(CCSc1ccc(Cl)cc1)NC1CCCC1 was read as Apaf1 inhib inactive, PAFAH1B3 FP inh inactive, TDP2 inh inactive, PAFAH2 inh inactive and PAFAH1B2 FP inh 26.
`Cc1noc(C)c1C(=O)NC(C)C12CC3CC(CC(C3)C1)C2` (stereo not drawn) gave Apaf1 inhib inactive, PAFAH1B3 FP inh inactive, TDP2 inh inactive, PAFAH2 inh inactive and PAFAH1B2 FP inh inactive.
For COc1ccccc1CNC(=O)N(CCc1c(C)[nH]c2ccccc12)Cc1cccs1 the results were TDP2 inh inactive.
Cc1ccc(CCNC(=O)C2CCC(=O)N2C2CCCC2)cc1 (stereo not drawn) was read as Apaf1 inhib inactive, PAFAH1B3 FP inh inactive, TDP2 inh inactive, PAFAH2 inh inactive and PAFAH1B2 FP inh 26.9.
`Cc1ccc(S(=O)(=O)NCCC(=O)Nc2ccc(Cl)c(Cl)c2)cc1C` gave Apaf1 inhib inactive, PAFAH1B3 FP inh inactive, TDP2 inh inactive, PAFAH2 inh inactive and PAFAH1B2 FP inh 25.1.
CCCCCCCCN1C(=O)[C@@H](CC(=O)N2CCOCC2)C[C@@]2(C(=O)OC)C1=C[C@H](C(C)C)O[C@@H]2C1CC1 was read as TDP2 inh inactive.
CCCCNC(=O)C[C@H]1C[C@@]2(C(=O)OC)C(=C[C@H](C(C)C)O[C@@H]2C2CC2)N(Cc2ccc(Cl)cc2Cl)C1=O was read as TDP2 inh inactive.
CCOC(=O)c1c(NC(=O)CSc2nnc(CNc3ccc(OC)cc3)n2C)sc(C)c1C was read as Apaf1 inhib inactive, PAFAH1B3 FP inh inactive, TDP2 inh inactive, PAFAH2 inh inactive and PAFAH1B2 FP inh 26.
`N=C1C(c2nc3ccccc3s2)=C(O)CN1c1ccccc1` gave Apaf1 inhib inactive, PAFAH1B3 FP inh inactive, TDP2 inh inactive, PAFAH2 inh inactive and PAFAH1B2 FP inh inactive.
Nc1c(C(=O)NC2CCCC2)c2nc3ccccc3nc2n1N was read as Apaf1 inhib inactive, PAFAH1B3 FP inh inactive, TDP2 inh inactive, PAFAH2 inh inactive and PAFAH1B2 FP inh inactive.
Screening C#CCOCCOCCOCCNc1nc(N2CCN(C(=O)CCCCCCCCCCNC(=O)Cn3cc(CCCCCN)nn3)CC2)nc(N2CCN(C(=O)CCCCCCCCCCNC(=O)[C@H](CO)n3cc(CCCCCN)nn3)CC2)n1 returned Apaf1 inhib 63, PAFAH1B3 FP inh inactive, PAFAH2 inh inactive and PAFAH1B2 FP inh inactive.
Screening CC(C)N1Cc2nnn(Cc3ccccc3)c2-c2cc(N3CCCC3)ccc2S1(=O)=O returned TDP2 inh inactive.

From PubChem BioAssay
